Data: ChEMBL document CHEMBL5335826, “Biochemical and Structural Studies of the Carminomycin 4-O-Methyltransferase DnrK” (J Nat Prod, 2024)

Assays:
[1] = substrate: Cc1cc(=O)oc2cc(O)ccc12; assay: Binding affinity to Streptomyces peucetius 4-O-methyltransferase DnrK assessed as maximal activity
In short: (§1)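 N-His6-DnrK (10 μM), expressed in E. coli, was run in 50 mM Tris pH 8.0 at 37 °C with saturating AdoMet (1.6 mM). Acceptor was varied: carminomycin from 15 μM to […] as printed, or 4-methylumbelliferone from 150 μM to 10 mM. Methylated product was quantified by reversed-phase HPLC peak integration. Runs were in triplicate, and parameters came from Michaelis–Menten reciprocal plots.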

[2] = substrate: Cc1cc(=O)oc2cc(O)ccc12; assay: Binding affinity to Streptomyces peucetius 4-O-methyltransferase DnrK assessed as catalytic constant; in short: as §1

B1: Carminomycin 4-O-methyltransferase DnrK (Streptomyces peucetius), Q06528 (protein)
chain: MTAEPTVAARPQQIDALRTLIRLGSLHTPMVVRTAATLRLVDHILAGARTVKALAARTDTRPEALLRLIRHLVAIGLLEEDAPGEFVPTEVGELLADDHPAAQRAWHDLTQAVARADISFTRLPDAIRTGRPTYESIYGKPFYEDLAGRPDLRASFDSLLACDQDVAFDAPAAAYDWTNVRHVLDVGGGKGGFAAAIARRAPHVSATVLEMAGTVDTARSYLKDEGLSDRVDVVEGDFFEPLPRKADAIILSFVLLNWPDHDAVRILTRCAEALEPGGRILIHERDDLHENSFNEQFTELDLRMLVFLGGALRTREKWDGLAASAGLVVEEVRQLPSPTIPYDLSLLVLAPAATGA
Km [1]: 1160 µM
kcat [2]: 0.0006 s⁻¹
